In publication PMC9359741 (Clinical Cancer Research, 2022):
Several values for one entry are separate records, joined by “and”; a condition that tells them apart may be missing. Identical values can stand only once. Like-named read-outs stand apart in the source and are kept apart here.

Assays:
Assay type in all cases: in vivo, human
[1] = tested on: patients with selected advanced solid tumors
Method in brief: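 Adults (≥18 y) with histologically or cytologically confirmed selected advanced solid tumours. Oral test compound started at 200 mg QD, with planned escalation to 400 mg QD, plus anti-PD-1 antibody 2 mg/kg IV every 3 weeks. DLT incidence defined the MTD (DLT criteria in supplement). AEs and lab abnormalities were graded by CTCAE v4.03 in all patients given ≥1 dose and summarized descriptively.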

[2] = tested on: PD-1/PD-L1 inhibitor-refractory advanced solid tumors; experiment: Phase 2 efficacy; settings: PD-1/PD-L1 IR
Method in brief: (§1)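 Oral test compound 300 mg QD plus anti-PD-1 antibody 200 mg IV Q3W. PD-1/PD-L1 IR cohort: progression on anti-PD-1/PD-L1 (RECIST or irRC). prOVCA cohort: progression ≤6 months after ≥4 platinum cycles. PDA cohort: ≥1 prior systemic line. Investigator assessed best response per RECIST v1.1 and irRC. ORR used confirmed responses with Clopper–Pearson 95% CI; all dosed patients. Screening tissue was profiled for MSI/MMR, TMB and gene expression.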

[3] = tested on: platinum-resistant ovarian cancer (prOVCA); experiment: Phase 2 efficacy
Method in brief: as §1

[4] = Phase 1b, ARRY-382 200 mg, N = 6
[5] = Phase 1b, ARRY-382 300 mg, N = 6
[6] = Phase 1b, ARRY-382 400 mg, N = 7

Cc1cccc(Cn2nc(C3CC3)c3c(NC(=O)c4cnc5cc(OCCN6CCN(C)CC6)ccn45)cccc32)n1 [ARRY-382]
Patients with DLTs ([1]; 300-mg cohort: Grade 3 acute pancreatitis): 1/6 | Patients with DLTs ([1]; 400-mg cohort: Grade 2 increased CPK, Grade 3 increased ALT, AST and bilirubin): 2/7 | MTD (and RP2D) of ARRY-382 in combination with pembrolizumab ([1]; Phase 1b): 300 mg QD | Patients with a Grade 4 AE ([1]; Phase 1b): 6 (31.6%) n (%) | Patients with a grade 3 AE ([1]; Phase 1b): 9 (47.4%) n (%) | Patients with ≥1 TEAE ([1]; Phase 1b): 94.7% | Permanently discontinued due to AEs ([1]; Phase 1b): 2 (10.5%) n (%) | Deaths ([1]; Phase 1b, 12 due to disease progression, 3 for reasons unknown): Fifteen | ARRY-382-related grade ≥3 AEs ([1]; Phase 1b, 200-mg cohort): 50.0% | Discontinued due to AEs (primary reason) ([1]; Phase 1b, 200-mg cohort, one patient): 16.7% | ARRY-382-related grade ≥3 AEs ([1]; Phase 1b, 300-mg cohort): 100.0% | ARRY-382-related SAE (Grade 3 ALT and AST increased) ([1]; Phase 1b, 300-mg cohort, one patient): 16.7% | ARRY-382-related grade ≥3 AEs ([1]; Phase 1b, 400-mg cohort): 42.9% | ARRY-382-related AEs: ALT increased [1, 4]: 2 (33.3) n (%) | ARRY-382-related AEs: AST increased [1, 4]: 1 (16.7) n (%) | ARRY-382-related AEs: All AEs [1, 4]: 5 (83.3%) n (%) and 5 (83.3) n (%) | ARRY-382-related AEs: Amylase increased [1, 4]: 1 (16.7) n (%) | ARRY-382-related AEs: Blood CPK increased [1, 4]: 2 (33.3) n (%) | ARRY-382-related AEs: Blood alkaline phosphatase increased [1, 4]: 1 (16.7) n (%) | ARRY-382-related AEs: Chills [1, 4]: 1 (16.7) n (%) | ARRY-382-related AEs: Fatigue [1, 4]: 2 (33.3) n (%) | ARRY-382-related AEs: Lipase increased [1, 4]: 1 (16.7) n (%) | ARRY-382-related AEs: Nausea [1, 4]: 0 (0.0) n (%) | ARRY-382-related AEs: Pruritus [1, 4]: 2 (33.3) n (%) | ARRY-382-related AEs: Pyrexia [1, 4]: 1 (16.7) n (%) | ARRY-382-related AEs: Rash maculo-papular [1, 4]: 1 (16.7) n (%) | ARRY-382-related AEs: Thrombocytopenia [1, 4]: 0 (0.0) n (%) | ARRY-382-related AEs: ALT increased [1, 5]: 3 (50.0) n (%) | ARRY-382-related AEs: AST increased [1, 5]: 5 (83.3) n (%) | ARRY-382-related AEs: All AEs [1, 5]: 6 (100.0%) n (%) and 6 (100.0) n (%) | ARRY-382-related AEs: Amylase increased [1, 5]: 3 (50.0) n (%) | ARRY-382-related AEs: Blood CPK increased [1, 5]: 3 (50.0) n (%) | ARRY-382-related AEs: Blood alkaline phosphatase increased [1, 5]: 2 (33.3) n (%) | ARRY-382-related AEs: Chills [1, 5]: 0 (0.0) n (%) | ARRY-382-related AEs: Fatigue [1, 5]: 2 (33.3) n (%) | ARRY-382-related AEs: Lipase increased [1, 5]: 4 (66.7) n (%) | ARRY-382-related AEs: Nausea [1, 5]: 1 (16.7) n (%) | ARRY-382-related AEs: Pruritus [1, 5]: 2 (33.3) n (%) | ARRY-382-related AEs: Pyrexia [1, 5]: 0 (0.0) n (%) | ARRY-382-related AEs: Rash maculo-papular [1, 5]: 2 (33.3) n (%) | ARRY-382-related AEs: Thrombocytopenia [1, 5]: 1 (16.7) n (%) | ARRY-382-related AEs: ALT increased [1, 6]: 2 (28.6) n (%) | ARRY-382-related AEs: AST increased [1, 6]: 2 (28.6) n (%) | ARRY-382-related AEs: All AEs [1, 6]: 5 (71.4%) n (%) and 5 (71.4) n (%) | ARRY-382-related AEs: Amylase increased [1, 6]: 1 (14.3) n (%) | ARRY-382-related AEs: Blood CPK increased [1, 6]: 2 (28.6) n (%) | ARRY-382-related AEs: Blood alkaline phosphatase increased [1, 6]: 2 (28.6) n (%) | ARRY-382-related AEs: Chills [1, 6]: 1 (14.3) n (%) | ARRY-382-related AEs: Fatigue [1, 6]: 0 (0.0) n (%) | ARRY-382-related AEs: Lipase increased [1, 6]: 1 (14.3) n (%) | ARRY-382-related AEs: Nausea [1, 6]: 2 (28.6) n (%) | ARRY-382-related AEs: Pruritus [1, 6]: 0 (0.0) n (%) | ARRY-382-related AEs: Pyrexia [1, 6]: 1 (14.3) n (%) | ARRY-382-related AEs: Rash maculo-papular [1, 6]: 1 (14.3) n (%) | ARRY-382-related AEs: Thrombocytopenia [1, 6]: 1 (14.3) n (%) | ARRY-382-related AEs: ALT increased ([1]; Phase 1b, Total, N = 19): 7 (36.8) n (%) | ARRY-382-related AEs: AST increased ([1]; Phase 1b, Total, N = 19): 8 (42.1) n (%) | ARRY-382-related AEs: All AEs ([1]; Phase 1b, Total, N = 19): 16 (84.2%) n (%) and 16 (84.2) n (%) | ARRY-382-related AEs: Amylase increased ([1]; Phase 1b, Total, N = 19): 5 (26.3) n (%) | ARRY-382-related AEs: Blood CPK increased ([1]; Phase 1b, Total, N = 19): 7 (36.8) n (%) | ARRY-382-related AEs: Blood alkaline phosphatase increased ([1]; Phase 1b, Total, N = 19): 5 (26.3) n (%) | ARRY-382-related AEs: Chills ([1]; Phase 1b, Total, N = 19): 2 (10.5) n (%) | ARRY-382-related AEs: Fatigue ([1]; Phase 1b, Total, N = 19): 4 (21.1) n (%) | ARRY-382-related AEs: Lipase increased ([1]; Phase 1b, Total, N = 19): 6 (31.6) n (%) | ARRY-382-related AEs: Nausea ([1]; Phase 1b, Total, N = 19): 3 (15.8) n (%) | ARRY-382-related AEs: Pruritus ([1]; Phase 1b, Total, N = 19): 4 (21.1) n (%) | ARRY-382-related AEs: Pyrexia ([1]; Phase 1b, Total, N = 19): 2 (10.5) n (%) | ARRY-382-related AEs: Rash maculo-papular ([1]; Phase 1b, Total, N = 19): 4 (21.1) n (%) | ARRY-382-related AEs: Thrombocytopenia ([1]; Phase 1b, Total, N = 19): 2 (10.5) n (%) | ARRY-382-related increased ALT ([1]; Phase 1b, all patients): 36.8% | ARRY-382-related increased AST ([1]; Phase 1b, all patients): 42.1% | ARRY-382-related increased CPK ([1]; Phase 1b, all patients): 36.8% | Patients reporting DLTs ([1]; Phase 1b, overall): 3/19 | Periorbital edema ([1]; Phase 1b, overall): 5.3% | Median OS [2]: 12.4 (95% CI, 3.6–NR) months | Median PFS [2]: 1.6 (95% CI, 1.3–4.4) months | Median irPFS per irRC [2]: 1.5 (95% CI, 1.3–4.3) months | Best overall response: CR ([2]; N = 19): 0 (0.0) n (%) | Best overall response: NE ([2]; N = 19): 2 (10.5) n (%) | Best overall response: PD ([2]; N = 19): 9 (47.4%) n (%) and 9 (47.4) n (%) | Best overall response: PR ([2]; N = 19): 0 (0.0) n (%) | Best overall response: SD ([2]; N = 19): 8 (42.1%) n (%) and 8 (42.1) n (%) | Immune-related best overall response: CR ([2]; N = 19): 0 (0.0) n (%) | Immune-related best overall response: NE ([2]; N = 19): 11 (57.9) n (%) | Immune-related best overall response: PD ([2]; N = 19): 1 (5.3) n (%) | Immune-related best overall response: PR ([2]; N = 19): 0 (0.0) n (%) | Immune-related best overall response: SD ([2]; N = 19): 7 (36.8) n (%) | ORR, % (95% CI) ([2]; confirmed, N = 19): 0.0 (0.0–17.6) % | ir-ORR, % (95% CI) ([2]; confirmed, N = 19): 0.0 (0.0–17.6) % | Median OS [3]: NR (95% CI, 5.3–NR) | Median PFS [3]: 2.1 (95% CI, 1.2–4.1) months | Median irPFS per irRC [3]: 2.5 (95% CI, 1.2–NR) months | Best overall response: CR ([3]; N = 11): 0 (0.0) n (%) | Best overall response: NE ([3]; N = 11): 2 (18.2) n (%) | Best overall response: PD ([3]; N = 11): 5 (45.5%) n (%) and 5 (45.5) n (%) | Best overall response: PR ([3]; N = 11): 0 (0.0) n (%) | Best overall response: SD ([3]; N = 11): 4 (36.4%) n (%) and 4 (36.4) n (%) | Immune-related best overall response: CR ([3]; N = 11): 0 (0.0) n (%) | Immune-related best overall response: NE ([3]; N = 11): 5 (45.5) n (%) | Immune-related best overall response: PD ([3]; N = 11): 0 (0.0) n (%) | Immune-related best overall response: PR ([3]; N = 11): 0 (0.0) n (%) | Immune-related best overall response: SD ([3]; N = 11): 6 (54.5) n (%) | ORR, % (95% CI) ([3]; confirmed, N = 11): 0.0 (0.0–28.5) % | ir-ORR, % (95% CI) ([3]; confirmed, N = 11): 0.0 (0.0–28.5) %
